According to paper PMC5956897 (Journal of inorganic biochemistry, 2018):

Tests used:
MDA-MB-231 cells [1] = test: Intracellular ROS detection with DCFH2-DA by flow cytometry; format: cell-based
How it was run: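 Cells were seeded at 2.0 × 10⁵ per well and incubated overnight. They were treated for 2 h with test compound (50 μM) in phenol-red-free EMEM with 0.1% DMSO; the H₂O₂ control in PBS ran for 10 min. After PBS washes, cells took up DCFH₂-DA (30 μM) in warm PBS. They were detached with trypsin/EDTA, held on ice, and read by flow cytometry (488 nm excitation, 530/30 nm) within 1 h. n=3, mean ± SDM.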

MDA-MB-231 cells [2] = test: Cell cycle analysis; format: cell-based; settings: MDA-MB-231, 10 μM, 12 h
MEL cells = test: Spectrophotometric hemoglobin quantitation in induced MEL cells; format: cell-based, murine

Structure (SMILES) | DCF response compared to untreated control (MDA-MB-231 cells [1]; MDA-MB-231, positive control in PBS, 10 min) | ROS/RNS levels (DCF fluorescence) compared to untreated control (MDA-MB-231 cells [1]; MDA-MB-231, 50 μM, 2 h) | G0/1 accumulation (cell cycle arrest) (MDA-MB-231 cells [2]) | effect on hemoglobin production (MEL cells; 0.5 μM or 5 μM, 72 h, without SA) | decrease in intracellular hemoglobin concentrations (MEL cells; 72 h, without SA, statistically significant) | change in intracellular Hb concentrations (MEL cells; with succinylacetone (SA, 1 mM), normalized data)
OO [H2O2, Hydrogen peroxide] | an order of magnitude higher than that of the untreated control | – | – | – | – | –
O=C(N/N=C/c1ccccc1O)c1ccncc1 [SIH, salicyl isonicotinoyl hydrazone] | – | significant decrease of DCF fluorescence | arrest at the G1/S interface | did not have major effects on hemoglobin production | less than 20% | did not result in statistically significant changes
